Laboratory results taken from ChEMBL document CHEMBL3046951, “Volatile constituents from the leaves of Callicarpa japonica Thunb. and their antibacterial activities” (2004).

Experiments:
Format in all cases: functional
Salmonella typhimurium [1] = assay: Antimicrobial activity against Salmonella enterica subsp. enterica serovar Typhimurium ATCC 14028 assessed as growth inhibition rate at 0.03 mg/l after 72 hr by spectrophotometry; conditions: ATCC 14028, 72 h, read-out: GI
How it was run: (§1)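 Salmonella Typhimurium ATCC 14028 grown in nutrient broth at 30 °C, precultured 24 h, then subcultured 1:100 for 18 h before testing. Single volatile compounds (>95% pure) were added. OD was read every 24 h over 72 h in a Bioscreen C, with 10% Tween 80 as the comparison control.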

Staphylococcus aureus [2] = assay: Antimicrobial activity against Staphylococcus aureus ATCC 25923 assessed as growth inhibition rate at 12 mg/l after 72 hr by spectrophotometry; conditions: ATCC 25923, 72 h, read-out: GI
Listeria monocytogenes [3] = assay: Antimicrobial activity against Listeria monocytogenes ATCC 19111 assessed as growth inhibition rate at 0.03 mg/l after 72 hr by spectrophotometry; conditions: ATCC 19111, 72 h, read-out: GI
How it was run: (§2)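 L. monocytogenes was grown at 30 °C in tryptic soy broth, subcultured for 18 h, and exposed to pure volatile compounds (>95% purity). Growth was followed by Bioscreen C optical density every 24 h for 72 h against a 10% Tween 80 control.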

Escherichia coli [4] = assay: Antimicrobial activity against Escherichia coli O157:H7 ATCC 43894 assessed as growth inhibition rate at 0.03 mg/l after 72 hr by spectrophotometry; conditions: O157:H7 ATCC 43894, 72 h, read-out: GI
Salmonella typhimurium [5] = assay: Antimicrobial activity against Salmonella enterica subsp. enterica serovar Typhimurium ATCC 14028 assessed as growth inhibition rate at 1.2 mg/l after 72 hr by spectrophotometry; conditions: ATCC 14028, 72 h, read-out: GI
How it was run: (§3)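 Authentic volatiles (>95% purity; 2,4-heptadienal 90%) tested against 18 h subcultures. Growth media: E. coli O157:H7 and S. aureus in tryptic soy broth at 37 °C; L. monocytogenes in tryptic soy broth at 30 °C; V. parahaemolyticus in tryptic soy broth + 3% NaCl at 37 °C; S. typhimurium in nutrient broth at 30 °C. Bioscreen C OD every 24 h for 72 h versus 10% Tween 80 control.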

Bacillus cereus [6] = assay: Antimicrobial activity against Bacillus cereus ATCC 11778 assessed as growth inhibition rate at 12 mg/l after 72 hr by spectrophotometry; conditions: ATCC 11778, 72 h, read-out: GI
How it was run: (§4)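 Pure volatile compounds (purity >95%; one at 90%) were tested against B. cereus ATCC 11778. The strain was grown at 30 °C in nutrient broth for 24 h, then subcultured for 18 h. Optical density was read in a Bioscreen C every 24 h for 72 h, with 10% Tween 80 as the control.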

Escherichia coli [7] = assay: Antimicrobial activity against Escherichia coli O157:H7 ATCC 43894 assessed as growth inhibition rate at 0.24 mg/l after 72 hr by spectrophotometry; conditions: O157:H7 ATCC 43894, 72 h, read-out: GI
Listeria monocytogenes [8] = assay: Antimicrobial activity against Listeria monocytogenes ATCC 19111 assessed as growth inhibition rate at 24 mg/l after 72 hr by spectrophotometry; conditions: ATCC 19111, 72 h, read-out: GI; how it was run: as §2
Escherichia coli [9] = assay: Antimicrobial activity against Escherichia coli O157:H7 ATCC 43894 assessed as growth inhibition rate at 1.2 mg/l after 72 hr by spectrophotometry; conditions: O157:H7 ATCC 43894, 72 h, read-out: GI
Bacillus cereus [10] = assay: Antimicrobial activity against Bacillus cereus ATCC 11778 assessed as growth inhibition rate at 2.4 mg/l after 72 hr by spectrophotometry; conditions: ATCC 11778, 72 h, read-out: GI; how it was run: as §4
Staphylococcus aureus [11] = assay: Antimicrobial activity against Staphylococcus aureus ATCC 25923 assessed as growth inhibition rate at 24 mg/l after 72 hr by spectrophotometry; conditions: ATCC 25923, 72 h, read-out: GI
Salmonella typhimurium [12] = assay: Antimicrobial activity against Salmonella enterica subsp. enterica serovar Typhimurium ATCC 14028 assessed as growth inhibition rate at 0.24 mg/l after 72 hr by spectrophotometry; conditions: ATCC 14028, 72 h, read-out: GI; how it was run: as §1
Bacillus cereus [13] = assay: Antimicrobial activity against Bacillus cereus ATCC 11778 assessed as growth inhibition rate at 0.03 mg/l after 72 hr by spectrophotometry; conditions: ATCC 11778, 72 h, read-out: GI; how it was run: as §4
Vibrio parahaemolyticus [14] = assay: Antimicrobial activity against Vibrio parahaemolyticus ATCC 33844 assessed as growth inhibition rate at 1.2 mg/l after 72 hr by spectrophotometry; conditions: ATCC 33844, 72 h, read-out: GI; how it was run: as §3
Bacillus cereus [15] = assay: Antimicrobial activity against Bacillus cereus ATCC 11778 assessed as growth inhibition rate at 1.2 mg/l after 72 hr by spectrophotometry; conditions: ATCC 11778, 72 h, read-out: GI
How it was run: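 Pure volatile compounds (>95% purity; 2,4-heptadienal 90%) identified in the leaf extract were tested against B. cereus ATCC 11778 in nutrient broth at 30 °C. The inoculum was grown 24 h, then subcultured (0.1 mL into 9.9 mL) for 18 h. Optical density was read in a Bioscreen C every 24 h for 72 h against a 10% Tween 80 control.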

Vibrio parahaemolyticus [16] = assay: Antimicrobial activity against Vibrio parahaemolyticus ATCC 33844 assessed as growth inhibition rate at 24 mg/l after 72 hr by spectrophotometry; conditions: ATCC 33844, 72 h, read-out: GI
Escherichia coli [17] = assay: Antimicrobial activity against Escherichia coli O157:H7 ATCC 43894 assessed as growth inhibition rate at 2.4 mg/l after 72 hr by spectrophotometry; conditions: O157:H7 ATCC 43894, 72 h, read-out: GI
Escherichia coli [18] = assay: Antimicrobial activity against Escherichia coli O157:H7 ATCC 43894 assessed as growth inhibition rate at 24 mg/l after 72 hr by spectrophotometry; conditions: O157:H7 ATCC 43894, 72 h, read-out: GI
Staphylococcus aureus [19] = assay: Antimicrobial activity against Staphylococcus aureus ATCC 25923 assessed as growth inhibition rate at 2.4 mg/l after 72 hr by spectrophotometry; conditions: ATCC 25923, 72 h, read-out: GI
Staphylococcus aureus [20] = assay: Antimicrobial activity against Staphylococcus aureus ATCC 25923 assessed as growth inhibition rate at 1.2 mg/l after 72 hr by spectrophotometry; conditions: ATCC 25923, 72 h, read-out: GI; how it was run: as §3
Listeria monocytogenes [21] = assay: Antimicrobial activity against Listeria monocytogenes ATCC 19111 assessed as growth inhibition rate at 1.2 mg/l after 72 hr by spectrophotometry; conditions: ATCC 19111, 72 h, read-out: GI; how it was run: as §3
Bacillus cereus [22] = assay: Antimicrobial activity against Bacillus cereus ATCC 11778 assessed as growth inhibition rate at 24 mg/l after 72 hr by spectrophotometry; conditions: ATCC 11778, 72 h, read-out: GI; how it was run: as §4
Vibrio parahaemolyticus [23] = assay: Antimicrobial activity against Vibrio parahaemolyticus ATCC 33844 assessed as growth inhibition rate at 12 mg/l after 72 hr by spectrophotometry; conditions: ATCC 33844, 72 h, read-out: GI
Escherichia coli [24] = assay: Antimicrobial activity against Escherichia coli O157:H7 ATCC 43894 assessed as growth inhibition rate at 12 mg/l after 72 hr by spectrophotometry; conditions: O157:H7 ATCC 43894, 72 h, read-out: GI
Vibrio parahaemolyticus [25] = assay: Antimicrobial activity against Vibrio parahaemolyticus ATCC 33844 assessed as growth inhibition rate at 0.03 mg/l after 72 hr by spectrophotometry; conditions: ATCC 33844, 72 h, read-out: GI
Staphylococcus aureus [26] = assay: Antimicrobial activity against Staphylococcus aureus ATCC 25923 assessed as growth inhibition rate at 0.24 mg/l after 72 hr by spectrophotometry; conditions: ATCC 25923, 72 h, read-out: GI
Listeria monocytogenes [27] = assay: Antimicrobial activity against Listeria monocytogenes ATCC 19111 assessed as growth inhibition rate at 2.4 mg/l after 72 hr by spectrophotometry; conditions: ATCC 19111, 72 h, read-out: GI; how it was run: as §2
Vibrio parahaemolyticus [28] = assay: Antimicrobial activity against Vibrio parahaemolyticus ATCC 33844 assessed as growth inhibition rate at 0.24 mg/l after 72 hr by spectrophotometry; conditions: ATCC 33844, 72 h, read-out: GI
Listeria monocytogenes [29] = assay: Antimicrobial activity against Listeria monocytogenes ATCC 19111 assessed as growth inhibition rate at 12 mg/l after 72 hr by spectrophotometry; conditions: ATCC 19111, 72 h, read-out: GI; how it was run: as §2
Salmonella typhimurium [30] = assay: Antimicrobial activity against Salmonella enterica subsp. enterica serovar Typhimurium ATCC 14028 assessed as growth inhibition rate at 24 mg/l after 72 hr by spectrophotometry; conditions: ATCC 14028, 72 h, read-out: GI; how it was run: as §1
Bacillus cereus [31] = assay: Antimicrobial activity against Bacillus cereus ATCC 11778 assessed as growth inhibition rate at 0.24 mg/l after 72 hr by spectrophotometry; conditions: ATCC 11778, 72 h, read-out: GI; how it was run: as §4
Salmonella typhimurium [32] = assay: Antimicrobial activity against Salmonella enterica subsp. enterica serovar Typhimurium ATCC 14028 assessed as growth inhibition rate at 2.4 mg/l after 72 hr by spectrophotometry; conditions: ATCC 14028, 72 h, read-out: GI; how it was run: as §1
Listeria monocytogenes [33] = assay: Antimicrobial activity against Listeria monocytogenes ATCC 19111 assessed as growth inhibition rate at 0.24 mg/l after 72 hr by spectrophotometry; conditions: ATCC 19111, 72 h, read-out: GI; how it was run: as §2
Vibrio parahaemolyticus [34] = assay: Antimicrobial activity against Vibrio parahaemolyticus ATCC 33844 assessed as growth inhibition rate at 2.4 mg/l after 72 hr by spectrophotometry; conditions: ATCC 33844, 72 h, read-out: GI
Staphylococcus aureus [35] = assay: Antimicrobial activity against Staphylococcus aureus ATCC 25923 assessed as growth inhibition rate at 0.03 mg/l after 72 hr by spectrophotometry; conditions: ATCC 25923, 72 h, read-out: GI
Salmonella typhimurium [36] = assay: Antimicrobial activity against Salmonella enterica subsp. enterica serovar Typhimurium ATCC 14028 assessed as growth inhibition rate at 12 mg/l after 72 hr by spectrophotometry; conditions: ATCC 14028, 72 h, read-out: GI; how it was run: as §1

## C[C@@H]1CC[C@@H]2[C@@H]1[C@H]1[C@@H](CC[C@]2(C)O)C1(C)C [(-)-EPIGLOBULOL]
Salmonella typhimurium [1]
  inhibition of growth at 0.03 µg/mL: 2.2%
Staphylococcus aureus [2]
  inhibition of growth at 12 µg/mL: 99.4%
Listeria monocytogenes [3]
  inhibition of growth at 0.03 µg/mL: 5.8%
Escherichia coli [4]
  inhibition of growth at 0.03 µg/mL: 0.3%
Salmonella typhimurium [5]
  inhibition of growth at 1.2 µg/mL: 4.4%
Bacillus cereus [6]
  inhibition of growth at 12 µg/mL: 63.6%
Escherichia coli [7]
  inhibition of growth at 0.24 µg/mL: 0.7%
Listeria monocytogenes [8]
  inhibition of growth at 24 µg/mL: 94.3%
Escherichia coli [9]
  inhibition of growth at 1.2 µg/mL: 0.9%
Bacillus cereus [10]
  inhibition of growth at 2.4 µg/mL: 18.6%
Staphylococcus aureus [11]
  inhibition of growth at 24 µg/mL: 99.6%
Salmonella typhimurium [12]
  inhibition of growth at 0.24 µg/mL: 3.9%
Bacillus cereus [13]
  inhibition of growth at 0.03 µg/mL: 0.6%
Vibrio parahaemolyticus [14]
  inhibition of growth at 1.2 µg/mL: 11.1%
Bacillus cereus [15]
  inhibition of growth at 1.2 µg/mL: 13.9%
Vibrio parahaemolyticus [16]
  inhibition of growth at 24 µg/mL: 65.8%
Escherichia coli [17]
  inhibition of growth at 2.4 µg/mL: 2.1%
Escherichia coli [18]
  inhibition of growth at 24 µg/mL: 26.3%
Staphylococcus aureus [19]
  inhibition of growth at 2.4 µg/mL: 5.9%
Staphylococcus aureus [20]
  inhibition of growth at 1.2 µg/mL: 5.8%
Listeria monocytogenes [21]
  inhibition of growth at 1.2 µg/mL: 8.2%
Bacillus cereus [22]
  inhibition of growth at 24 µg/mL: 95.7%
Vibrio parahaemolyticus [23]
  inhibition of growth at 12 µg/mL: 61.2%
Escherichia coli [24]
  inhibition of growth at 12 µg/mL: 22.6%
Vibrio parahaemolyticus [25]
  inhibition of growth at 0.03 µg/mL: 3.1%
Staphylococcus aureus [26]
  inhibition of growth at 0.24 µg/mL: 2.6%
Listeria monocytogenes [27]
  inhibition of growth at 2.4 µg/mL: 10.1%
Vibrio parahaemolyticus [28]
  inhibition of growth at 0.24 µg/mL: 11.4%
Listeria monocytogenes [29]
  inhibition of growth at 12 µg/mL: 92%
Salmonella typhimurium [30]
  inhibition of growth at 24 µg/mL: 58.1%
Bacillus cereus [31]
  inhibition of growth at 0.24 µg/mL: 8.2%
Salmonella typhimurium [32]
  inhibition of growth at 2.4 µg/mL: 4.9%
Listeria monocytogenes [33]
  inhibition of growth at 0.24 µg/mL: 6.1%
Vibrio parahaemolyticus [34]
  inhibition of growth at 2.4 µg/mL: 11.7%
Staphylococcus aureus [35]
  inhibition of growth at 0.03 µg/mL: 1.7%
Salmonella typhimurium [36]
  inhibition of growth at 12 µg/mL: 39.1%
